This note sets out measurements from ChEMBL document CHEMBL1135654, “Antitumor agents. 1. Synthesis, biological evaluation, and molecular modeling of 5H-pyrido[3,2-a]phenoxazin-5-one, a compound with potent antiproliferative activity” (J Med Chem, 2002).

The subject of assay [1] is HeLa. Nature of the assay: Compound concentration required to reduce the cell proliferation of cervix carcinoma Hela cells by 50%, using MTT method. Format: functional, cell-based. Particulars: Homo sapiens. The gist of the method:
(§1)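 Solid-tumor cells in exponential growth seeded at 5 × 10^4 cells/mL in their own medium with 10% FCS, allowed to adhere 16 h, then serially diluted drug added (DMSO stock 200 µM diluted in medium). MTT viability read 4 days later, 37 °C, 5% CO2. IC50 by linear regression from % of untreated control growth. Three independent determinations.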

Assay [2] concerns CCRF-CEM. As to the kind of experiment: Compound concentration required to reduce the cell proliferation of human acute T-lymphoblastic leukemia CCRF-CEM cells by 50%, using MTT method. Format: functional, cell-based. The gist of the method: (§2)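 Leukemia/lymphoma cells in exponential growth resuspended at 1 × 10^5 cells/mL in RPMI 1640 (10% FCS, antibiotics) with serial dilutions of drug (DMSO stock 200 µM diluted in medium). Viability by MTT after 96 h at 37 °C, 5% CO2. Growth expressed as % of untreated controls; IC50 by linear regression. Controls underwent ≥3 rounds of multiplication. Mean of three independent determinations.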
(Formazan colour is commonly taken as a measure of viable cells.)

In assay [3] the test system is CCRF-SB. As to the kind of experiment: Compound concentration required to reduce the cell proliferation of human acute B-lymphoblastic leukemia CCRF-SB cells by 50%, using MTT method. Format: functional, cell-based. In a few lines: as §2
For assay [4], the system named is MT4. As to the kind of experiment: Compound concentration required to reduce the cell proliferation of human CD4+T cells by 50%, using MTT method. Format: functional, cell-based. In a few lines: as §2
Assay [5] relates to HEp-2. As to the kind of experiment: Compound concentration required to reduce the cell proliferation of larynx carcinoma cells by 50%, using MTT method. In kind it is functional, cell-based. Particulars: Homo sapiens. The gist of the method:
as §1

In assay [6] the test system is HEp-2. Nature of the assay: Antitumor activity against larynx carcinoma Hep-2 cells. In kind it is functional, cell-based. Particulars: Homo sapiens. In a few lines:
as §1

The test system of the next assay is HepG2. Nature of the assay: Antitumor activity against human hepatocellular carcinoma HepG2 cells. Format: functional, cell-based. In a few lines: as §1
The subject of the next assay is HT-29. Nature of the assay: Antitumor activity against human colon adenocarcinoma HT-29 cells. Format: functional, cell-based. In a few lines: as §1
The subject of assay [7] is Panel leukemia (Carcinoma cell lines). As to the kind of experiment: (§3) Cytotoxicity for lymphoblastoid cell lines. In kind it is functional. The settings on record: Homo sapiens.
Another assay concerns MCF7. As to the kind of experiment: Antitumor activity against human breast adenocarcinoma MCF-7 cells. In kind it is functional, cell-based. In a few lines:
as §1

Assay [8] deals with MT4. As to the kind of experiment: Antitumor activity against […] human acute T-lymphoblastic leukemia MT-4 cells. Format: functional, cell-based. In a few lines:
as §2

Assay [9] in a line: Compound concentration required to reduce the cell proliferation of Wild type and Drug- resistant KB subclones passaged in the presence of doxorubicin 0.09 uM by 50%. Particulars: Homo sapiens. In kind it is functional. The gist of the method: (§4)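 Cells seeded at 5 × 10^4 cells/mL, adhered 16 h, exposed to serial drug dilutions; MTT after 4 days. IC50 by linear regression versus untreated controls; mean ± SD of three independent determinations.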

The test system of another assay is C8166. As to the kind of experiment: Antitumor activity against […] human acute T-lymphoblastic leukemia C8166 cells. In kind it is functional, cell-based. In a few lines:
as §2

Assay [10] can be described thus: (§5) Cytotoxicity for Peripheral blood Lymphocytes. Particulars: Homo sapiens. Format: functional. In a few lines:
(§6)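 Human PBL from HIV-negative donors, isolated on Ficoll-Hypaque. Resting cells (1 × 10^6/mL) exposed up to 3 days to serial drug dilutions, washed, PHA-stimulated 24 h, diluted to 1 × 10^5/mL with PHA and IL-2, viability read after 6 days at 37 °C. Alternatively, PBL stimulated with PHA (2.5 µg/mL) 24 h, then grown with PHA, IL-2 (50 U/mL) and drug, and viable cells counted at day 6. Mean ± SD, three experiments.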

The subject of a further assay is 5637. Nature of the assay: Antitumor activity against human bladder carcinoma 5637 cells. In kind it is functional, cell-based. In a few lines: as §1
Assay [11] concerns CCRF-SB. Nature of the assay: Antitumor activity against human acute B-lymphoblastic leukemia CCRF-SB cells. Format: functional, cell-based. The gist of the method:
as §2

In the next assay the test system is CRL-7065 cell line. As to the kind of experiment: Antitumor activity against human foreskin fibroblasts CRL7065 cells. Format: functional, cell-based. The gist of the method:
as §1

Another assay relates to SK-MEL-28. Nature of the assay: Antitumor activity against human skin melanoma […] cells. Format: functional, cell-based. The gist of the method:
as §1

The nature of assay [12]: Compound concentration required to reduce the cell proliferation of Wild type and drug-resistant KB subclones passaged in the presence of etoposide 7 uM by 50%. The settings on record: Homo sapiens. Format: functional. The gist of the method:
as §4

The nature of assay [13]: Effect on the proliferation Wild -type and Drug- resistant KB subclones passaged uM. Format: functional, Homo sapiens. The gist of the method: as §4
The next assay relates to SK-MES-1. As to the kind of experiment: Antitumor activity against human lung squamous carcinoma SK-MES-1 cells. Format: functional, cell-based. In a few lines: as §1
Assay [14] has as its system HeLa. As to the kind of experiment: Antitumor activity against cervix carcinoma Hela cells. Format: functional, cell-based. Particulars: Homo sapiens. The gist of the method: as §1
A short description of assay [15]: Compound concentration required to reduce the cell proliferation of Wild type and Drug- resistant human nasopharyngeal carcinoma KB cells by 50%. In kind it is functional, cell-based. The gist of the method: as §4
The subject of assay [16] is MT4. As to the kind of experiment: Antitumor activity against human CD4+T cells expressing the TAT gene of HTLV-1 MT-4 cells. Format: functional, cell-based. The gist of the method:
as §2

Another assay relates to ACHN. Nature of the assay: Antitumor activity against human renal adenocarcinoma ACHN cells. Format: functional, cell-based. In a few lines:
as §1

Assay [17] deals with CCRF-CEM. As to the kind of experiment: Antitumor activity against human acute T-lymphoblastic leukemia CCRF-CEM cells. Format: functional, cell-based. In a few lines: as §2
The test system of another assay is WIL2-NS. Nature of the assay: Anti tumor activity against human splenic B-lympho blastoid Wil2-NS cells. In kind it is functional, cell-based. The gist of the method: as §2
In another assay the test system is DU-145. As to the kind of experiment: Antitumor activity against human prostate carcinoma DU145 cells. In kind it is functional, cell-based. The gist of the method:
as §1

A short description of assay [18]: as §5. The settings on record: Homo sapiens. In kind it is functional. The gist of the method: as §6
This is another data set of the same source.

The test system of another assay is Raji. As to the kind of experiment: Antitumor activity against human Burkitt lym phoma Raji cells. In kind it is functional, cell-based. In a few lines: as §2
For a further assay, the system named is MOLT-4. Nature of the assay: Antitumor activity against human acute T-lymphoblastic leukemia MOLT-4 cells. In kind it is functional, cell-based.
Another assay relates to G-361. Nature of the assay: Antitumor activity against human skin melanoma G-361 cells. In kind it is functional, cell-based. In a few lines: as §1
Another assay has as its system Lymphoblastoid cell. The assay is described as §3. Format: functional. The settings on record: Homo sapiens.
The nature of assay [19]: Effect on the proliferation wild-type and drug-resistant KB subclones passaged uM. Format: functional, Homo sapiens. The gist of the method:
as §4

The nature of assay [20]: Effect on the proliferation Wild -type and Drug- resistant KB subclones passaged in the presence of vincristine 0.02 uM. In kind it is functional, Homo sapiens. The gist of the method: as §4

Starred links: 1 amine or outer side, 2 acyl side, 3 side chain; linkers in the order of their positions; H or OH if unused. Positions of bridges follow the written chain, without caps; N, C: chain ends. Non-standard residues stand in square brackets, D forms with d. Residues, ends and D or L forms follow the SMILES beside them. Chains are numbered I, II in the order given. Actinocin(1to9) = Cc1c2oc3c(C)ccc(C(=O)[*:2])c3nc-2c(C(=O)[*:1])c(N)c1=O; NMeV = CN[C@H](C(=O)O)C(C)C; Sar = CNCC(=O)O

Broadly, the IC50 is the point on the concentration scale where inhibition reaches its midpoint. Turning to `CC(=O)c1c2nc3c(C(C)=O)cccc3oc-2cc(=O)c1N`, the IC50 in the assay with HeLa [1] is 2000 nM; in the assay on CCRF-CEM [2], 900 nM; in the assay with CCRF-SB [3], 500 nM; in the assay on MT4 [4] it was 1800 nM; in the assay on HEp-2 [5], 1500 nM.
The term CC50 denotes the concentration that lowers cell viability or growth by half. The low end stands for harm at low concentration, the high end for better tolerance by the cells. On to `Cc1c2oc3c(C)ccc(C(=O)N[C@@H]4C(=O)N[C@H](C(C)C)C(=O)N5CCC[C@H]5C(=O)N(C)CC(=O)N(C)[C@@H](C(C)C)C(=O)O[C@@H]4C)c3nc-2c(C(=O)N[C@@H]2C(=O)N[C@H](C(C)C)C(=O)N3CCC[C@H]3C(=O)N(C)CC(=O)N(C)[C@@H](C(C)C)C(=O)O[C@@H]2C)c(N)c1=O` [DACTINOMYCIN] (I: T[dV]P[Sar][NMeV] / II: T[dV]P[Sar][NMeV]; ester I:1-I:C, II:1-II:C; linker I:N-II:N via Actinocin(1to9)), for which the IC50 in the assay on HEp-2 [6] amounted to 4 nM; with HepG2 it was 10 nM; in the assay on HT-29 it was 6 nM; in the assay on MCF7, 6 nM; in the assay on MT4 [8], 1 nM; in assay [9] it was 200 nM. For the same compound, the IC50 stood at 0.8 nM with C8166; 3 nM in the assay on 5637; 2 nM in the assay with CCRF-SB [11]; 7 nM in the assay on CRL-7065 cell line; 2 nM with SK-MEL-28; 200 nM in assay [12]. In addition, the concentration for half-maximal inhibition (IC50) in assay [13] came to 50 nM; with SK-MES-1, 4 nM; with HeLa [14], 8 nM; in assay [15] it was 5 nM; in the assay on MT4 [16] it was 1 nM; with ACHN it was 5 nM. The concentration for half-maximal inhibition (IC50) with CCRF-CEM [17] was 1 nM; with WIL2-NS it was 3 nM; with DU-145 it was 8 nM; in the assay with Raji it was 2 nM; with MOLT-4, 1 nM; with G-361, 1 nM. For the same compound, the CC50 in assay [7] came out at 3 nM; in assay [10] it was 5 nM; in [18], 2 nM.
`COc1cccc2c1C(=O)c1c(O)c3c(c(O)c1C2=O)C[C@@](O)(C(=O)CO)C[C@@H]3O[C@H]1C[C@H](N)[C@H](O)[C@H](C)O1` [DOXORUBICIN]: the IC50 with HEp-2 [6] amounted to 40 nM; in the assay on HepG2, 120 nM; with HT-29 it was 150 nM; in the assay on MT4 [8] it was 10 nM; in assay [9], 1800 nM; with C8166, 20 nM. Also, the IC50 is 30 nM with CCRF-SB [11]; 500 nM with CRL-7065 cell line; 60 nM in the assay on SK-MEL-28; 2800 nM in assay [12]; 400 nM in assay [13]; 30 nM in the assay on SK-MES-1. The IC50 in [15] was determined as 60 nM; in the assay with MT4 [16], 10 nM; in the assay with ACHN, 40 nM; in the assay on CCRF-CEM [17] it was 20 nM; in the assay on DU-145, 30 nM; in the assay with Raji it was 30 nM. This compound had an IC50 with G-361 of 90 nM. Further, the CC50 in the assay on Lymphoblastoid cell was 20 nM; in assay [10], 40 nM; in [18], 90 nM.
`COc1cc([C@@H]2c3cc4c(cc3[C@@H](O[C@@H]3O[C@@H]5CO[C@@H](C)O[C@H]5[C@H](O)[C@H]3O)[C@H]3COC(=O)[C@H]23)OCO4)cc(OC)c1O` [ETOPOSIDE]: the IC50 is above 20000 nM in [9], 6200 nM in assay [19], above 20000 nM in [12] and 600 nM in assay [15].
Consider `CC[C@]1(O)C[C@H]2CN(CCc3c([nH]c4ccccc34)[C@@](C(=O)OC)(c3cc4c(cc3OC)N(C=O)[C@H]3[C@@](O)(C(=O)OC)[C@H](OC(C)=O)[C@]5(CC)C=CCN6CC[C@]43[C@@H]65)C2)C1` [VINCRISTINE], for which the IC50 in assay [20] worked out at 200 nM; in assay [9] it was 700 nM; in assay [12], 50 nM; in [15] it was 6 nM.
